Type in all cases: functional, organism-based
For test [1], the species on record is Mus musculus. Kind of test: Induction of IL-10 secretion in C57BL/6 mouse. In outline:
(§1)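 Mice dosed by intranasal instillation and killed after 24 h; bronchoalveolar lavage collected five times with PBS plus 3 mM EDTA; lavage fluid measured for a panel of 21 chemokines and cytokines.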

For test [2], the species on record is Mus musculus. Kind of test: Induction of RNATES secretion in C57BL/6 mouse. In outline: as §1
Test [3] is filed under the species Mus musculus. In words: Induction of GM-CSF secretion in C57BL/6 mouse. The method in brief:
as §1

The species named for test [4] is Mus musculus. In words: Immunostimulatory activity in C57BL/6 mouse assessed as recruitment of inflammatory cells into bronchoalveolar spaces. The note with it: Lung. In outline: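 Compound given to mice by intranasal instillation; animals killed 24 h later and lungs lavaged five times with PBS containing 3 mM EDTA; total and differential inflammatory cell counts determined in the bronchoalveolar lavage.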

The species entered for test [5] is Mus musculus. Kind of test: Induction of IL-2 secretion in C57BL/6 mouse. In outline:
as §1

Test [6] is filed under the species Mus musculus. Kind of test: Induction of IL-1alpha secretion in C57BL/6 mouse. The method in brief: as §1
For test [7], the species on record is Mus musculus. In words: Induction of TNFalpha secretion in C57BL/6 mouse. The method in brief:
as §1

The species named for test [8] is Mus musculus. Kind of test: Induction of MIP-1beta secretion in C57BL/6 mouse. The method in brief:
as §1

Test [9] is filed under the species Mus musculus. In words: Induction of KC secretion in C57BL/6 mouse. The method in brief: as §1
For test [10], the species on record is Mus musculus. In words: Induction of IFN-gamma secretion in C57BL/6 mouse. In outline:
as §1

The species entered for test [11] is Mus musculus. Kind of test: Induction of IL-17 secretion in C57BL/6 mouse. The method in brief: as §1
For test [12], the species on record is Mus musculus. In words: Induction of IL-6 secretion in C57BL/6 mouse. The method in brief:
as §1

Test [13] is filed under the species Mus musculus. In words: Induction of MCP-1 secretion in C57BL/6 mouse. In outline: as §1
The species named for test [14] is Mus musculus. Kind of test: Induction of IL-9 secretion in C57BL/6 mouse. In outline:
as §1

The species entered for test [15] is Mus musculus. Kind of test: Induction of VEGF secretion in C57BL/6 mouse. The method in brief:
as §1

Test [16] is filed under the species Mus musculus. In words: Induction of IL-12(p40) secretion in C57BL/6 mouse. In outline:
as §1

The species named for test [17] is Mus musculus. Kind of test: Induction of IL-3 secretion in C57BL/6 mouse. The method in brief: as §1
Test [18] is filed under the species Mus musculus. In words: Induction of IL1-beta secretion in C57BL/6 mouse. In outline: as §1
For test [19], the species on record is Mus musculus. In words: Induction of IL-13 secretion in C57BL/6 mouse. The method in brief: as §1
The species named for test [20] is Mus musculus. Kind of test: Induction of IL-5 secretion in C57BL/6 mouse. In outline:
as §1

The species entered for test [21] is Mus musculus. In words: Induction of IL-4 secretion in C57BL/6 mouse. In outline: as §1

The source made the active and inactive calls. The rule behind the calls is not given here.

On to `Nc1nc2ncn([C@@H]3O[C@@H]4COP(=O)(O)O[C@@H]5[C@H](O)[C@@H](n6cnc7nc(N)[nH]c(=O)c76)O[C@H]5COP(=O)(O)O[C@H]4[C@H]3O)c2c(=O)[nH]1`, for which the result in [1], in test [3], in [5], in [6], in [10] and in test [11] was inactive. For the same compound, the result in [14], in test [15], in test [17], in [19], in test [20] and in test [21] was inactive. The Activity entry in test [2], in test [4], in test [7], in test [8], in test [9] and in test [12] was “Dose-dependent effect” in each case. Also, the Activity result in test [13], in test [16] and in test [18] was “Dose-dependent effect” throughout.

These data come from ChEMBL document CHEMBL1152214, “Synthesis and immunostimulatory properties of the phosphorothioate analogues of cdiGMP” (Bioorg Med Chem Lett, 2008).
